# Legend:
# [1] = Inhibition of bacterial beta-lactamase KPC-2 using nitrocefin as substrate incubated for 20 mins; set-up: species or system Bacteria
# Outline: (§1)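 Nitrocefin hydrolysis read by absorbance. Enzyme titrated to give about 0.2 absorbance change over the no-enzyme control. Enzyme added to nitrocefin (final 50 μg/mL) plus inhibitor, no preincubation, read after 20 min at 35 °C. IC50 is 50% reduction of hydrolysis. N = 1.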
# [2] = Stability of the compound in phosphate buffer at pH 7.0 assessed as parent compound remaining at 40 degreeC measured after 16 hrs; type: physicochemical; details: read-out: Stability
# Outline: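 Compound held in pH 7.0 phosphate buffer at 40 °C for 16 h; amount remaining reported as %.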
# [3] = Stability in rat serum assessed as compound remaining at 5 micromol/L incubated for 30 mins by LC-MS/MS analysis; type: ADME, cell-free; details: dose 5 µmol/L, read-out: Stability
# Outline: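 Pooled rat serum incubated with 5 μmol/L compound for 30 min at 37 °C, in duplicate; aliquot mixed with methanol, centrifuged, supernatant analysed by LC/MS/MS for % remaining.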
# [4] = Inhibition of bacterial beta-lactamase CMY-2 using nitrocefin as substrate incubated for 20 mins; set-up: species or system Bacteria; outline: as §1
# [5] = Inhibition of bacterial beta-lactamase CTX-M-15 using nitrocefin as substrate incubated for 20 mins; set-up: species or system Bacteria
# [6] = Total clearance in rat by LC-MS/MS analysis; type: ADME; details: in vivo
# Escherichia coli [7] = assay: Antibacterial activity against Escherichia coli ATCC SR09613 assessed as reduction in bacterial growth by measuring minimum […] concentration incubated for 16 to 24 hrs by CLSI based two-fold serial dilution method; type: functional; details: time 16-24 hrs
# Outline: (§2)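 MPC₁ by broth microdilution: twofold serial dilutions of inhibitor in cation-adjusted Mueller Hinton broth containing ceftibuten at 1 μg/mL. Inoculum about 5 × 10⁴ cfu/well final, set from OD625. Incubation at 35 °C for 16−20 h. […] N = 1.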
# Klebsiella pneumoniae [8] = assay: Antibacterial activity against Klebsiella pneumoniae ATCC SR201218 assessed as inhibition of bacterial growth incubated for 16 to 20 hrs by CLSI based two-fold serial dilution method
# Klebsiella pneumoniae [9] = assay: Antibacterial activity against Klebsiella pneumoniae ATCC SR201218 assessed as reduction in bacterial growth by measuring minimum […] concentration incubated for 16 to 24 hrs by CLSI based two-fold serial dilution method; type: functional; details: time 16-24 hrs; outline: as §2
# [10] = Inhibition of bacterial beta-lactamase OXA-48 using nitrocefin as substrate incubated for 20 mins; set-up: species or system Bacteria; outline: as §1
# Escherichia coli [11] = assay: Antibacterial activity against Escherichia coli ATCC SR34100 assessed as reduction in bacterial growth by measuring minimum […] concentration incubated for 16 to 24 hrs by CLSI based two-fold serial dilution method; type: functional; details: time 16-24 hrs; outline: as §2
# Escherichia coli [12] = assay: Antibacterial activity against Escherichia coli ATCC SR09613 assessed as inhibition of bacterial growth incubated for 16 to 20 hrs by CLSI based two-fold serial dilution method
# Klebsiella pneumoniae [13] = assay: Antibacterial activity against Klebsiella pneumoniae ATCC BAA1705 assessed as inhibition of bacterial growth incubated for 16 to 20 hrs by CLSI based two-fold serial dilution method
# Escherichia coli [14] = assay: Antibacterial activity against Escherichia coli ATCC SR34100 assessed as inhibition of bacterial growth incubated for 16 to 20 hrs by CLSI based two-fold serial dilution method
# Klebsiella pneumoniae [15] = assay: Antibacterial activity against Klebsiella pneumoniae ATCC BAA1705 assessed as reduction in bacterial growth by measuring minimum potentiating concentration incubated for 16 to 20 hrs by CLSI based two-fold serial dilution method; details: time 16-20 hrs
# [16] = Oral bioavailability in rat at 5 mg/kg by LC/MS/MS analysis; type: ADME, organism-based; details: in vivo
# Outline: (§3)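 Plasma of the parent acid measured by LC/MS/MS (methanol precipitation, positive ESI, external standard); oral values follow prodrug dosing (rat fed, dog and monkey fasted). AUC from 0 h to last time point by linear trapezoid; F from oral AUC versus iv AUC of the parent. N = 2 (rat, dog), N = 3 (monkey, mouse).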
# [17] = Tmax in monkey at 10 mg/kg,po by LC/MS/MS analysis; type: ADME, organism-based, Macaca mulatta; details: rhesus monkey, in vivo
# [18] = Cmax in monkey at 10 mg/kg,po by LC/MS/MS analysis; type: ADME, organism-based, Macaca mulatta; set-up: dose 10 mg/kg, route po; details: rhesus monkey, in vivo; outline: as §3
# [19] = AUC in rat at 5 mg/kg,po by LC/MS/MS analysis; type: ADME, organism-based; set-up: dose 5 mg/kg, route po; details: in vivo; outline: as §3
# [20] = AUC in monkey at 10 mg/kg,po by LC/MS/MS analysis; type: ADME, organism-based, Macaca mulatta; set-up: dose 10 mg/kg, route po; details: rhesus monkey, in vivo; outline: as §3
# [21] = Cmax in rat at 5 mg/kg,po by LC/MS/MS analysis; type: ADME, organism-based; set-up: dose 5 mg/kg, route po; details: in vivo; outline: as §3
# [22] = Tmax in dog at 10 mg/kg,po by LC/MS/MS analysis; type: ADME, organism-based, Canis lupus familiaris; details: in vivo
# [23] = Cmax in dog at 10 mg/kg,po by LC/MS/MS analysis; type: ADME, organism-based, Canis lupus familiaris; set-up: dose 10 mg/kg, route po; details: in vivo; outline: as §3
# [24] = Tmax in rat at 5 mg/kg,po by LC/MS/MS analysis; type: ADME, organism-based; details: in vivo
# [25] = AUC in dog at 10 mg/kg,po by LC/MS/MS analysis; type: ADME, organism-based, Canis lupus familiaris; set-up: dose 10 mg/kg, route po; details: in vivo; outline: as §3
# [26] = Oral bioavailability in monkey at 10 mg/kg by LC/MS/MS analysis; type: ADME, organism-based, Macaca mulatta; details: rhesus monkey, in vivo; outline: as §3
# [27] = Oral bioavailability in dog at 10 mg/kg by LC/MS/MS analysis; type: ADME, organism-based, Canis lupus familiaris; details: in vivo; outline: as §3
Structure (SMILES),IC50 [1] [nM],remaining at 16 h [2] [%],IC50 [4] [nM],IC50 [5] [nM],MPC (Escherichia coli [7]) [µg/mL],MIC (Klebsiella pneumoniae [8]) [µg/mL],MPC (Klebsiella pneumoniae [9]) [µg/mL],MPC (Escherichia coli [11]) [µg/mL],MIC (Escherichia coli [12]) [µg/mL],MIC (Klebsiella pneumoniae [13]) [µg/mL],MIC (Escherichia coli [14]) [µg/mL],MPC (Klebsiella pneumoniae [15]) [µg/mL],other results
NS(=O)(=O)[C@@H]1CC[C@@H]2CN1C(=O)N2OC(F)(F)C(=O)O.[Na+],52,55,1340,104,,,,,,,,,"remaining at 0.5 h, 5 µM [3]: 39%; clearance [6]: 84.5 mL/min/kg"
Nc1ncc(C[S@@+]([O-])[C@@H]2CC[C@@H]3CN2C(=O)N3O[C@H](F)C(=O)[O-])s1.[Na+],88,,41,10,0.5,> 32,4,1,> 32,> 32,> 32,0.25,IC50 [10]: 981 nM
CC(C)OC(=O)[C@@H](F)ON1C(=O)N2C[C@H]1CC[C@H]2[S@@+](C)[O-],,56,,,,,,,,,,,bioavailability [16]: 67.6%; Tmax [17]: 60 min; Cmax [18]: 4380 ng/mL; AUC [19]: 2090 ng·h/mL; AUC [20]: 7060 ng·h/mL; Cmax [21]: 1700 ng/mL; Tmax [22]: 48 min; Cmax [23]: 7390 ng/mL; Tmax [24]: 30 min; AUC [25]: 18400 ng·h/mL; bioavailability [26]: 25.5%; bioavailability [27]: 48.1%
C[S@+]([O-])[C@@H]1CC[C@@H]2CN1C(=O)N2O[C@H](F)C(=O)[O-].[Na+],443,,655,445,0.5,> 32,2,0.125,32,32,16,0.125,IC50 [10]: 32600 nM
NS(=O)(=O)[C@@H]1CC[C@@H]2CN1C(=O)N2O[C@H](F)C(=O)[O-].[Na+],977,91,1110,249,,,,,,,,,"remaining at 0.5 h, 5 µM [3]: 78%; clearance [6]: 19.8 mL/min/kg"
O=C([O-])[C@@H](F)ON1C(=O)N2C[C@H]1CC[C@H]2[S@+]([O-])Cc1c[nH]cn1.[Na+],78,,59,8,0.125,> 32,4,1,> 32,32,32,1,
NCC[S@@+]([O-])[C@@H]1CC[C@@H]2CN1C(=O)N2O[C@H](F)C(=O)O.O=C(O)C(F)(F)F,69,,431,159,0.5,> 32,4,0.125,> 32,> 32,> 32,<0.031,
O=C([O-])[C@@H](F)ON1C(=O)N2C[C@H]1CC[C@H]2[S@+]([O-])CF.[Na+],90,,113,6,0.25,> 32,2,0.25,32,32,32,0.5,
O=C([O-])[C@@H](F)ON1C(=O)N2C[C@H]1CC[C@H]2[S@+]([O-])CCCO.[Na+],38,,39,10,0.063,> 32,2,1,> 32,> 32,> 32,0.5,
CCOC(=O)[C@@H](F)ON1C(=O)N2C[C@H]1CC[C@H]2[S@@+](C)[O-],,11,,,,,,,,,,,bioavailability [16]: 74.4%; Tmax [17]: 60 min; Cmax [18]: 4510 ng/mL; AUC [19]: 2300 ng·h/mL; AUC [20]: 8320 ng·h/mL; Cmax [21]: 2150 ng/mL; Tmax [22]: 60 min; Cmax [23]: 10600 ng/mL; Tmax [24]: 30 min; AUC [25]: 26000 ng·h/mL; bioavailability [26]: 29.9%; bioavailability [27]: 68.3%
NC(=O)OCC[S@@+]([O-])[C@@H]1CC[C@@H]2CN1C(=O)N2O[C@H](F)C(=O)[O-].[Na+],27,,64,14,0.125,> 32,4,1,> 32,> 32,> 32,1,
C[S@@+]([O-])[C@@H]1CC[C@@H]2CN1C(=O)N2OC(F)(F)C(=O)[O-].[Na+],8,17,26,5,,,,,,,,,clearance [6]: 289 mL/min/kg
